Assay results as given in ChEMBL document CHEMBL1158117, “Decaspirones A-E, bioactive spirodioxynaphthalenes from the freshwater aquatic fungus Decaisnella thyridioides” (2006).
In brackets after ≈: the same amount, converted by molar mass. Activity calls are given as the source filed them. The rule behind the calls is not given here.

Legend:
Type in all cases: functional
[1] = system: Bacillus subtilis; test: Antibacterial activity against Bacillus subtilis ATCC 6051 at 50 ug/disk; conditions: read-out: IZ
Summary of the method: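 Standard paper-disk agar diffusion test at 50 µg per disk; activity read as the diameter of the inhibition zone in mm.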

[2] = system: Candida albicans; test: Antimicrobial activity against Candida albicans ATCC 14053 at 100 ug/disk; conditions: for zone of inhibition at 100 µg/disc: read-out: IZ
[3] = system: Staphylococcus aureus; test: Antibacterial activity against Staphylococcus aureus ATCC 29213 at 100 ug/disk; conditions: for zone of inhibition at 100 µg/disc: read-out: IZ
[4] = system: Aspergillus flavus; test: Antifungal activity against Aspergillus flavus NRRL 6541 after 48 hrs; conditions: NRRL 6541, 48 h
Summary of the method: (§1)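 Broth microdilution in 96-well plates at 1, 3, 5, 10 and 25 µg/mL, with eight replicate wells per level. Compound in MeOH was dried in the well, redissolved in 10 µL MeOH, then 200 µL potato dextrose broth with about 8000 conidia was added (about 4 × 10^4/mL). For A. flavus, conidia came from 14-day PDA cultures at 25 °C and were filtered through cheesecloth. Plates were incubated 48 h at 25 °C and read on a plate reader every 8-16 h against MeOH-only controls. MIC is the lowest level with no growth. Nystatin was the positive control. F. verticillioides was run analogously.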

[5] = system: Fusarium verticillioides; test: Antifungal activity against Fusarium verticillioides NRRL 25457 at 200 ug/disk; conditions: read-out: IZ
Summary of the method: (§2)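 Agar disk diffusion at 200 µg/disk against each fungal strain, scored as the inhibition zone diameter in mm.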

[6] = system: Aspergillus flavus; test: Antifungal activity against Aspergillus flavus NRRL 6541 at >25 ug/mL after 48 hrs relative to control; conditions: in the assay text read “25 ug/mL” for “>25 ug/mL”; summary of the method: as §1
[7] = system: Fusarium verticillioides; test: Antifungal activity against Fusarium verticillioides NRRL 25457 after 48 hrs; conditions: NRRL 25457, 48 h; summary of the method: as §1
[8] = system: Aspergillus flavus; test: Antifungal activity against Aspergillus flavus NRRL 6541 at 200 ug/disk; conditions: read-out: IZ; summary of the method: as §2

MIC [4]	MIC [7]	SMILES	zone of inhibition at 50 µg/disc [1]	zone of inhibition at 100 µg/disc [2]	zone of inhibition at 100 µg/disc [3]	zone of inhibition at 200 µg/disc [5]	Activity [6]	Activity [2]	zone of inhibition at 200 µg/disc [8]	Activity [3]
		CC(=O)O[C@@H]1C=C[C@H](O)[C@H]2C(=O)C=CC3(Oc4cccc5cccc(c45)O3)[C@@H]21 [DECASPIRONE D]	30 mm	13 mm	30 mm					
> 25 µg/mL	25 µg/mL (≈ 73.9 µM)	O=C1C=CC2(Oc3cccc4cccc(c34)O2)[C@H]2[C@H]1[C@@H](O)CC[C@H]2O [DECASPIRONE C]	34 mm		28 mm	26 mm	27%	inactive	15 mm	
10 µg/mL (≈ 29.7 µM)	5 µg/mL (≈ 14.9 µM)	O=C1C=CC2(Oc3cccc4cccc(c34)O2)[C@H]2[C@H]1[C@@H](O)C=C[C@H]2O [DECASPIRONE A]	39 mm	30 mm	41 mm	20 mm			20 mm	
		CC(=O)O[C@H]1C=C[C@@H](O)[C@@H]2[C@@H]1C(=O)C=CC21Oc2cccc3cccc(c23)O1 [DECASPIRONE E]	30 mm	17 mm						inactive
		CC(=O)O[C@H]1C=C[C@@H](O)[C@@H]2[C@@H]1[C@@H](O)C=CC21Oc2cccc3cccc(c23)O1 [DECASPIRONE B]	19 mm					inactive		inactive
